Assay results from PMC9150435 (Nature, 2021).
Changes are numbered by the printed parent chain.

Assays:
MRGPRX2 mutants [1] = target: T1, MRGPRX2 mutants (Homo sapiens, UniProt Q96LB1, I135A); assay: BRET2 Gq activation, MRGPRX2 mutants; format: cell-based; conditions: MRGPRX2 I135(ICL2)A
T1 sequence (Q96LB1 1-330 I135A): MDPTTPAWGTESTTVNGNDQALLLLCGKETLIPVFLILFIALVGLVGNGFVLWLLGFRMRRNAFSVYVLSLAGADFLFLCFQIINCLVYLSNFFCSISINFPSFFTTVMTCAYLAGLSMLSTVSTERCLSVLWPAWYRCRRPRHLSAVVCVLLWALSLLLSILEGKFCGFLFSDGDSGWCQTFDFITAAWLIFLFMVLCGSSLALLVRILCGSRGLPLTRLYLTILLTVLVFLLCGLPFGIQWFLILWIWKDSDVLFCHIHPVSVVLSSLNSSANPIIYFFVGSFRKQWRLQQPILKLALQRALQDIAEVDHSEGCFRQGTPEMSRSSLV

MRGPRX2 mutants [2] = assay: BRET2 Gq activation, MRGPRX2 mutants; format: cell-based, human
MRGPRX2 mutants [3] = target: T1, MRGPRX2 mutants; assay: BRET2 Gi1 activation, MRGPRX2 mutants; format: cell-based; conditions: MRGPRX2 I135(ICL2)A
MRGPRX2 mutants [4] = assay: BRET2 Gi1 activation, MRGPRX2 mutants; format: cell-based, human; conditions: MRGPRX2 R214A, L216A
MRGPRX4 [5] = target: MRGPRX4 (Homo sapiens, UniProt Q96LA9); assay: FLIPR Ca2+ assay, agonist mode, MRGPRX4 stable cells; format: cell-based; conditions: read-out: EC50, MRGPRX4 agonist
320 GPCRs = assay: PRESTO-Tango GPCRome screening; format: cell-based; conditions: 3 μM
In short: (§1)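 HTLA cells in DMEM + 1% dialyzed FBS were PEI-transfected in-plate with PRESTO-Tango receptor DNA (17 ng/well). After overnight culture, test compound at 3 μM final was added for 18–20 h without medium change. Luminescence read 20 min after Bright-Glo. Assay control: D2 receptor with 0.1 mM quinpirole. Output is fold over basal RLU (n=4 technical replicates); receptors exceeding 3-fold basal were repeated as full dose–response.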

MRGPRX1 = MRGPRX1 (Homo sapiens, UniProt Q96LB2); assay: PRESTO-Tango single-point and concentration-response assay at MRGPRX1; format: cell-based
In short: as §1

MRGPRX4 Leu83Ser = MRGPRX4 Leu83Ser (Homo sapiens, UniProt Q96LA9, L83S); assay: Agonist potency at MRGPRX4 Leu83Ser variant; format: cell-based
MRGPRX4 mutants [6] = target: MRGPRX4 mutants (Homo sapiens, UniProt Q96LA9, Y130A); assay: BRET2 Gq activation, MRGPRX4 mutants; format: cell-based; conditions: MRGPRX4 Y130(ICL2)A
MRGPRX4 mutants [7] = assay: BRET2 Gq activation, MRGPRX4 mutants; format: cell-based, human; conditions: MRGPRX4 pocket mutants
[8] = system: Kir6.2/SUR1 potassium channel; assay: Whole-cell electrophysiology, Kir6.2/SUR1 current inhibition in HEK293 cells; format: cell-based, human
MRGPRX4 [9] = conditions: previously identified; cited from earlier work
MRGPRX2 mutants [10] = target: T2, MRGPRX2 mutants (Homo sapiens, UniProt Q96LB1, W243A); assay: BRET2 Gq activation, MRGPRX2 mutants; format: cell-based; conditions: MRGPRX2 W243A
T2 sequence (Q96LB1 1-330 W243A): T1 sequence (Q96LB1 1-330 I135A) with A135I, W243A

MRGPRX2 mutants [11] = target: T3, MRGPRX2 mutants (Homo sapiens, UniProt Q96LB1, F170A); assay: BRET2 Gq activation, MRGPRX2 mutants; format: cell-based; conditions: MRGPRX2 F170(ECL2)A
T3 sequence (Q96LB1 1-330 F170A): T1 sequence (Q96LB1 1-330 I135A) with A135I, F170A

MRGPRX4 Leu83Ser, sequence (Q96LA9 whole entry L83S): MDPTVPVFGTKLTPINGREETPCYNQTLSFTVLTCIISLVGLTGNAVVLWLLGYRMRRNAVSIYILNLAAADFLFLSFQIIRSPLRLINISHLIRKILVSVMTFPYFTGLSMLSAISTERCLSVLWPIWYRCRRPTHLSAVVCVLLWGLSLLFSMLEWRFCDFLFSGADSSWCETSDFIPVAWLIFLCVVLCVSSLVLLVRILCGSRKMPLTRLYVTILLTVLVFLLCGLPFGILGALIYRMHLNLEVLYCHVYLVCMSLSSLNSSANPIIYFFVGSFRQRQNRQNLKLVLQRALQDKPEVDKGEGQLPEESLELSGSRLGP
MRGPRX1, sequence (Q96LB2 whole entry): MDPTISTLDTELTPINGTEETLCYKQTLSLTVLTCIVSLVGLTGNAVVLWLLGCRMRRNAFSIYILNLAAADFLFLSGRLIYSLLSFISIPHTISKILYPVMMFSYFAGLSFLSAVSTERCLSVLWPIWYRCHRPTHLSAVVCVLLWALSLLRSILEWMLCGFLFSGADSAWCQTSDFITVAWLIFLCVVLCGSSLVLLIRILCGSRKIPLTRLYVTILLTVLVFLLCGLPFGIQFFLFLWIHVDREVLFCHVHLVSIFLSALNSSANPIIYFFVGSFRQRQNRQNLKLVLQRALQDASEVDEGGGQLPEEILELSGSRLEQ
MRGPRX4 mutants (Homo sapiens, UniProt Q96LA9, Y130A), sequence (Q96LA9 whole entry Y130A): as the sequence (Q96LA9 whole entry L83S) above, with S83L, Y130A counted along it
MRGPRX4 (Homo sapiens, UniProt Q96LA9), sequence (Q96LA9 whole entry): as the sequence (Q96LA9 whole entry L83S) above, with S83L counted along it

CN(C)[C@@H]1CCN(c2cc(-c3ccccc3)nc3ccnn23)C1 [(R)-ZINC-3573]
effect of I135A mutation on stimulated Gq activation (MRGPRX2 mutants [1]): greatly reduced | effect of D184A and E164A substitutions on agonist stimulated Gq activation (MRGPRX2 mutants [2]; MRGPRX2 D184A, E164A): impaired the efficacy | effect of most alanine mutations in the (R)-ZINC-3573 pocket (MRGPRX2 mutants [2]; MRGPRX2 pocket alanine mutants): greatly reduced the efficacy | effect of I135A mutation on stimulated Gi1 activation (MRGPRX2 mutants [3]): attenuate | effect of ICL3 mutations R214A and L216A on stimulated Gi1 activation (MRGPRX2 mutants [4]): impairs

C[C@]12CC3CC(C(=O)N[C@H](Cc4ccccc4)C(=O)O)(C1)C[C@@](C)(C3)C2 [MS47134]
EC50 (MRGPRX4 [5]): 150 nM | off-target agonist or antagonist activity across GPCRome (320 GPCRs): activity only at MRGPRX4 and MRGPRX1 | activity against MRGPRX1 in concentration-response assay (MRGPRX1; full dose-response repeat): not replicated | activity at MRGPRX1, fold of basal levels of relative luminescence units (MRGPRX1; single-point assay, 3 μM): more than 3 fold | effect of Leu83Ser mutation on agonist potency (MRGPRX4 Leu83Ser): greatly attenuated the potency | effect of Y130A mutation on agonist potency (MRGPRX4 mutants [6]): reduced the agonist potency | effect of most mutations surrounding MS47134 on potency (MRGPRX4 mutants [7]): greatly affected its potency | selectivity over Kir6.2/SUR1 channel compared to nateglinide [8]: higher selectivity | improved selectivity for MRGPRX4 over the Kir6.2/SUR1 potassium channel ([8]; MRGPRX4 FLIPR vs Kir6.2/SUR1 current inhibition): 47 fold

CC(C)[C@H]1CC[C@H](C(=O)N[C@H](Cc2ccccc2)C(=O)O)CC1 [nateglinide]
MRGPRX4 agonist potency (MRGPRX4 [9]): low micromolar agonist | effect of Leu83Ser mutation on agonist potency (MRGPRX4 Leu83Ser): greatly attenuated the potency

cortistatin-14 (PCKNFFWKTFSSCK)
effect of W243A mutation on agonist stimulated Gq activation (MRGPRX2 mutants [10]): abolished the activity | effect of I135A mutation on stimulated Gq activation (MRGPRX2 mutants [1]): greatly reduced | effect of F170A mutation on agonist stimulated Gq activation (MRGPRX2 mutants [11]): reduced the potency | effect of I135A mutation on stimulated Gi1 activation (MRGPRX2 mutants [3]): attenuate | effect of ICL3 mutations R214A and L216A on stimulated Gi1 activation (MRGPRX2 mutants [4]): impairs
